{"source": "paper PMC3609949", "about": "(Journal of the American Chemical Society, 2013)", "assay": "TEM imaging of self-assembled nanostructures in water", "type": "physicochemical", "conditions": "50 μM in water, stained with 2% uranyl acetate", "how_it_was_run": "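Negative-stain TEM using 2% aqueous uranyl acetate to enhance contrast. Most stained samples were imaged at 50 μM. Some other images were taken at 1 mM, and one panel is listed at both 50 μM and 100 μM. Filament widths are given as value ± spread.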", "note": "Where a SMILES comes first, the peptide text is derived from it. The star is where a group is joined. X1 = CC[C@@]1(OC(=O)CCCS*)C(=O)OCc2c1cc1n(c2=O)Cc2cc3ccccc3nc2-1"}
{"smiles": "CC[C@H](C)[C@H](NC(=O)[C@H](CCC(N)=O)NC(=O)[C@@H](NC(=O)CNC(=O)[C@H](CSSCCCC(=O)O[C@]1(CC)C(=O)OCc2c1cc1n(c2=O)Cc2cc3ccccc3nc2-1)NC(C)=O)C(C)C)C(=O)N[C@H](C(=O)N[C@@H](Cc1ccc(O)cc1)C(=O)N[C@@H](CCCCN)C(=O)N[C@@H](CCCCN)C(N)=O)C(C)C", "note": "[mCPT-buSS-Tau] (Ac-C(X1)GVQIVYKK-NH2; N-terminus and C-terminus assumed)", "values": [{"measurement": "width of self-assembled filaments/nanotubes", "value": "6.7 ± 1", "unit": "nm"}]}
